Results of several laboratories.
Compare with care: the assays were run in different laboratories.
Target: Tyrosine-protein kinase Lck (LCK, Homo sapiens, UniProt P06239)

effect on	technique	concentration	remaining binding [%]	Compound
cell-free assay	competition with immobilised ligand	1 µM	100	CCCOc1ccc([C@@H]2[C@@H](C(=O)O)[C@H](c3ccc4c(c3)OCO4)CN2CC(=O)Nc2c(CC)cccc2CC)cc1
binding		1 µM	93	C[C@@H]1CCN(c2nccc(-c3cnn4ncccc34)n2)C1
cell-free assay	competition with immobilised ligand	1 µM	100	CN([C@@H]1CCc2c(CC(=O)O)c3cc(S(C)(=O)=O)ccc3n2C1)S(=O)(=O)c1ccc(F)cc1
binding	competition with immobilised ligand	1 µM	22	CCN1CCN(Cc2ccc(C(=O)Nc3ccc(C)c(Oc4ccc5c(c4)CC(=O)N5)c3)cc2C(F)(F)F)CC1
binding	competition with immobilised ligand	1 µM	100	O=C(Nc1c[nH]nc1C(=O)NC1CCNCC1)c1cc(F)cc(F)c1
binding		1 µM	99	c1cnn2ncc(-c3ccnc(N4CCC45COC5)n3)c2c1
cell-free assay	competition with immobilised ligand	1 µM	100	CC1=C(C#N)[C@@H](c2ccc3[nH]nc(C)c3c2)C(C#N)=C(c2ccc(Cl)cc2)N1
binding	competition with immobilised ligand	1 µM	34	O=C(c1ccc(Nc2nccc(-c3cc4ccccc4s3)n2)cc1)N1CCC(N2CCCC2)CC1
cell-free assay	competition with immobilised ligand	5 µM	35	FC(F)(F)Oc1cccc(-c2cnc3ccc(-c4ccncc4)nn23)c1
binding	competition with immobilised ligand	1 µM	100	O=C(NCCCN1CCOCC1)c1ccc(Nc2ncc(Cl)c(-c3ccc(Cl)s3)n2)cc1
binding	competition with immobilised ligand	1 µM	90	C=CC(=O)N1CCC(C(=O)NCC(=O)N2CCN(c3nc(-c4cnc(N)nc4C(F)F)nc(N4CCOCC4)n3)CC2)CC1
binding	competition with immobilised ligand	1 µM	21	O=C(c1ccc(Nc2ncc(Cl)c(-c3cc4ccccc4s3)n2)cc1)N1CCC(N2CCCC2)CC1
cell-free assay	competition with immobilised ligand	1 µM	100	COc1ccc2c(c1)O[C@@H](c1ccc(OC)c(OC)c1)C[C@H]2NC(=O)C1(c2ccc3c(c2)OC(F)(F)O3)CC1
binding		1 µM	100	F[C@@H]1CCN(c2nccc(-c3cnn4ncccc34)n2)C1
binding	competition with immobilised ligand	1 µM	94	CNC(=O)[C@@H]1CC[C@@H](n2c(-c3ccc4cnccc4c3)nc3ccc(C(=O)NCc4cccc(C(N)=O)c4)cc32)C1
cell-free assay	competition with immobilised ligand	1 µM	80	COc1ccc2cc(OCC3(C(=O)O)CN(C(=O)c4ccc(F)cc4)C3)ccc2c1
